Results published in ChEMBL document CHEMBL1145830, “Design, synthesis, and evaluation of psorospermin/quinobenzoxazine hybrids as structurally novel antitumor agents” (J Med Chem, 2003).
pIC50: −log10 of the molar value.

Assays:
[1] = system: NCI-H522 (human); test: Inhibitory concentration against H522 (NSCLS) cancer cell line
[2] = system: Granta; test: Inhibitory concentration against Granta lymphoma cancer cell line; format: functional, cell-based; conditions: Homo sapiens
Procedure, shortened: (§1)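 MTT growth assay: exponentially growing cells, (1-2) × 10^3 per well in 0.1 mL medium, were seeded on day 0 and cultured per supplier instructions. On day 1 an equal volume of medium carrying graded compound concentrations was added. On day 4 cultures received MTT (1 mg/mL in Dulbecco's PBS) for 4 h at 37 °C.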

[3] = system: HT-29; test: Inhibitory concentration against HT-29 colon cancer cell line; format: functional, cell-based; conditions: Homo sapiens
Procedure, shortened: as §1

[4] = system: U-937; test: Inhibitory concentration against U937 lymphoma cancer cell line; format: functional, cell-based; conditions: Homo sapiens
Procedure, shortened: as §1

[5] = system: RPMI-8226; test: Inhibitory concentration against 8226 myeloma cancer cell line; format: functional, cell-based; conditions: Homo sapiens
Procedure, shortened: as §1

[6] = system: HeLa; test: Inhibitory concentration against Hela cervix cancer cell line; format: functional, cell-based; conditions: Homo sapiens
Procedure, shortened: as §1

[7] = system: MCF7; test: Inhibitory concentration against MCF-7 breast cancer cell line; format: functional, cell-based; conditions: Homo sapiens
Procedure, shortened: as §1

[8] = system: MIA PaCa-2; test: Inhibitory concentration against MIA PaCa pancreas cancer cell line; format: functional, cell-based; conditions: Homo sapiens
Procedure, shortened: as §1

[9] = system: RPMI-8226; test: Inhibitory concentration against 8226/Dox40 (Dox-Re) cancer cell line; format: functional, cell-based; conditions: Homo sapiens
Procedure, shortened: as §1

[10] = system: DU-145; test: Inhibitory concentration against DU145 prostate cancer cell line; format: functional, cell-based; conditions: Homo sapiens
Procedure, shortened: as §1

pIC50 [1]	pIC50 [2]	pIC50 [3]	pIC50 [4]	pIC50 [5]	pIC50 [6]	pIC50 [7]	pIC50 [8]	pIC50 [9]	pIC50 [10]	Structure (SMILES)
6.52	7.05	6.35	6.51	6.57	6.10	6.18	6.38	6.57	6.33	N[C@H]1CCN(c2c(F)cc3c(=O)c(C(=O)O)cn4c3c2Oc2ccccc2-4)C1
7.15	8.40	6.85	7.52	7.05	6.54	6.62	7.05	7.30	7.10	C[C@]1([C@H]2Cc3ccc4c(c3O2)-n2cc(C(=O)O)c(=O)c3cc(F)c(N5CC[C@H](N)C5)c(c32)O4)CO1
7.70	8.70	7.05	7.70	7.30	6.89	7.10	7.40	7.52	7.52	C[C@@](O)(CCl)[C@H]1Cc2ccc3c(c2O1)-n1cc(C(=O)O)c(=O)c2cc(F)c(N4CC[C@H](N)C4)c(c21)O3

Structure (SMILES)	pIC50 [1]	pIC50 [2]	pIC50 [3]	pIC50 [4]	pIC50 [5]	pIC50 [6]	pIC50 [7]	pIC50 [8]	pIC50 [9]	pIC50 [10]
COc1cc2c(c3oc4c(O)cccc4c(=O)c13)C[C@H]([C@@]1(C)CO1)O2 [PSOROSPERMIN]	6.11	7.40	5.95	6.57	6.54	5.84	6.24	6.42	6.64	6.68
